# Measurements taken from ChEMBL document CHEMBL4145662, “Novel Nonsteroidal Progesterone Receptor (PR) Antagonists with a Phenanthridinone Skeleton” (ACS Med Chem Lett, 2018).
# The source made the active and inactive calls. The calls are words filed in the database; no cut-off is given here.
# What was measured:
# [1] = molecular target: T1, Progesterone receptor (Homo sapiens, UniProt P06401); assay: Displacement of [1,2,6,7-3H]progesterone from recombinant human GST-tagged PGR LBD (678 to 933 residues) expressed in baculovirus-infected insect cells measured after 24 hrs by liquid scintillation counting method
# T1 sequence (P06401 whole entry): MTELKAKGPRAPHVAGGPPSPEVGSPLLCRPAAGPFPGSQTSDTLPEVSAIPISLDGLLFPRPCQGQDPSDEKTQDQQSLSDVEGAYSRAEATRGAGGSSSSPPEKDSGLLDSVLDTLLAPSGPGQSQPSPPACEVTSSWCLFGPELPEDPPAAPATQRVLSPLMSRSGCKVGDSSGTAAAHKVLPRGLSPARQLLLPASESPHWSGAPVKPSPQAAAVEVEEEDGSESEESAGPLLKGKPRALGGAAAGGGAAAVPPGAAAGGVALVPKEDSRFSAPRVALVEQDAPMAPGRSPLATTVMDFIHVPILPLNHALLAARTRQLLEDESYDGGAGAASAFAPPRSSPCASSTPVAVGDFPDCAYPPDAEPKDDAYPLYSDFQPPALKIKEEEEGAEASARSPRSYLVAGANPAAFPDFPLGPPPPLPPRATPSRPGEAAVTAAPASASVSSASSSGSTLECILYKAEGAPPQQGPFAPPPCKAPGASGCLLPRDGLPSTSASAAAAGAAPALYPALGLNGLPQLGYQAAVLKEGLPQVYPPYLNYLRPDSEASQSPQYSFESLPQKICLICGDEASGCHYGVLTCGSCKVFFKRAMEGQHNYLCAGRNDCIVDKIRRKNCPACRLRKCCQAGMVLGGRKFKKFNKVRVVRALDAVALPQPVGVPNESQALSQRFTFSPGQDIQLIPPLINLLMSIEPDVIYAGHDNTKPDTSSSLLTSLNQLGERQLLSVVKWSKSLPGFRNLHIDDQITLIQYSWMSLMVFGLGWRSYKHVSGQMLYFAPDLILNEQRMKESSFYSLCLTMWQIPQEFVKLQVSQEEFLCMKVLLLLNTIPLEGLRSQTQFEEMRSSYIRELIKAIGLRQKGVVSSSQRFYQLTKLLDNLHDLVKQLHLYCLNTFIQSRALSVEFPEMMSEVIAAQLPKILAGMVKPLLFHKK
# [2] = organism: Homo sapiens; assay: Selectivity ratio of IC50 for human GAL4N-fused LXRbeta LBD expressed in HEK293 cells to IC50 for PR in human T47D cells assessed as inhibition of progesterone-induced alkaline phosphatase activity; assay type: cell-based
# [3] = molecular target: T2, Glucocorticoid receptor (Homo sapiens, UniProt P04150); assay: Antagonist activity at human CMX-GRalpha expressed in HEK293 cells assessed as reduction in dexamethasone-induced transactivation activity after 24 hrs by luciferase reporter gene assay; assay type: cell-based
# T2 sequence (P04150 whole entry): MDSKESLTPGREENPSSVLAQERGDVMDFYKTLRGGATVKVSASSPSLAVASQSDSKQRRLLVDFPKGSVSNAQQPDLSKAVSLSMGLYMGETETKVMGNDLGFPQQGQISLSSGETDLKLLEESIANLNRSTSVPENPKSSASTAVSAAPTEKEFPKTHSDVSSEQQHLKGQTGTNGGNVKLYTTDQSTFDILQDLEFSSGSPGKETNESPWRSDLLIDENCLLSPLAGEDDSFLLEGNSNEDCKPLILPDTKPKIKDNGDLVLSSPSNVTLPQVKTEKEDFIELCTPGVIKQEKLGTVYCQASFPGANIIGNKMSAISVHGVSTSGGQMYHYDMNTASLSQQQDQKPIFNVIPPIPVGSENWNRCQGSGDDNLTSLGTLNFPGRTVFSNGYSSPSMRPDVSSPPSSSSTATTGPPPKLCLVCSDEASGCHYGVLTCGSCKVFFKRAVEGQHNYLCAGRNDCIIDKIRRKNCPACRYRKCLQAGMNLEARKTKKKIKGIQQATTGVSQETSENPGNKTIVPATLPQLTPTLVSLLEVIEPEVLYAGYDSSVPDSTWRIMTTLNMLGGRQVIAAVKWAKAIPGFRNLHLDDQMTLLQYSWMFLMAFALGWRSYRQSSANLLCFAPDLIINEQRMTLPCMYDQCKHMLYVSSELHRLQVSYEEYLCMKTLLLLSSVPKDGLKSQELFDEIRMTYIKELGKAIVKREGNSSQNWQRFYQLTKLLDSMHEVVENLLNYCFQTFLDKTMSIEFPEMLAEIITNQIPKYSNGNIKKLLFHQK
# Procedure, shortened: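 GRα antagonism measured by reporter gene assay with dexamethasone (1 nM) as agonist.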
# [4] = molecular target: T1, Progesterone receptor; assay: Agonist activity at PR in human T47D cells at 10 uM; assay type: cell-based
# [5] = molecular target: T3, Oxysterols receptor LXR-alpha (Homo sapiens, UniProt Q13133); assay: Antagonist activity at human GAL4N-fused LXRalpha LBD expressed in HEK293 cells assessed as reduction in T0901317-induced transactivation activity after 24 hrs by luciferase reporter gene assay; assay type: cell-based
# T3 sequence (Q13133 whole entry): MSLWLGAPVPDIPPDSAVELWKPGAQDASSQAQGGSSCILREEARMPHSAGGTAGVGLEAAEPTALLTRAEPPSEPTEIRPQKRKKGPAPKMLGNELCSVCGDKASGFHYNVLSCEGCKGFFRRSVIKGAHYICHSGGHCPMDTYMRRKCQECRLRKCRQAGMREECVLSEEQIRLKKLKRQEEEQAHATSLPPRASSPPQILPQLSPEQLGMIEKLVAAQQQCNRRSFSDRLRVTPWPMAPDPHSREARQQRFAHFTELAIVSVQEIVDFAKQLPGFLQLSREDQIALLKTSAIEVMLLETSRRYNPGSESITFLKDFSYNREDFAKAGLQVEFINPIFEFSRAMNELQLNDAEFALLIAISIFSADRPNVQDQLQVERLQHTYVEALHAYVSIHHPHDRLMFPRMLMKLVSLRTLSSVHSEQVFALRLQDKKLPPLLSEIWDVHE
# [6] = molecular target: T4, Nuclear receptor ROR-gamma (Homo sapiens) (UniProt P51449); assay: Antagonist activity at human RORgamma1 expressed in HEK293 cells at 20 uM after 24 hrs by luciferase reporter gene assay; assay type: cell-based
# T4 sequence (whole entry): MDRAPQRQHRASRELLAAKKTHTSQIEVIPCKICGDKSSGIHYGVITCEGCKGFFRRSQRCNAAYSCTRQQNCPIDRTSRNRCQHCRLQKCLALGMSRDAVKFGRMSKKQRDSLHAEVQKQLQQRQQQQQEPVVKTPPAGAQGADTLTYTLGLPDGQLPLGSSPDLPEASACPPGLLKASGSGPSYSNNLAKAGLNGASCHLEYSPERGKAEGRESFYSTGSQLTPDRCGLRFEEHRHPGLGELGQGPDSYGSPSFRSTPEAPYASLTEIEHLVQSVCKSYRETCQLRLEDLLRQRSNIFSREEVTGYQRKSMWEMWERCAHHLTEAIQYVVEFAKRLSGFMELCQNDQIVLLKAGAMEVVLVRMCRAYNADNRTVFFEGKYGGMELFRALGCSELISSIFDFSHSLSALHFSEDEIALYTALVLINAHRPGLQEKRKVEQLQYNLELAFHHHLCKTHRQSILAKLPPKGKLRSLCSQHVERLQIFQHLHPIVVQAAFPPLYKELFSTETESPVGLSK
# Procedure, shortened: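 Inverse agonism at RORα, RORβ or RORγ measured by reporter gene assay.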
Structure (SMILES),IC50 [1],Ratio IC50 [2],IC50 [3],Activity [4],IC50 [5],Activity [6]
Cc1cc(C(O)(C(F)(F)F)C(F)(F)F)cc2c1[nH]c(=O)c1cc(F)ccc12,0.34 µM,> 300,> 20 µM,Not Active,> 20 µM,inactive
Cc1cc(C(O)(C(F)(F)F)C(F)(F)F)cc2c3ccc(F)cc3c(=O)n(C)c12,0.15 µM,> 300,> 20 µM,Not Active,> 20 µM,inactive
Cc1cc(C(O)(C(F)(F)F)C(F)(F)F)cc2c1[nH]c(=O)c1ccccc12,1.5 µM,> 100,> 20 µM,Not Active,> 20 µM,–
